Reference: ChEMBL document CHEMBL1128171, “A series of N4-imidoethyl derivatives of 1-(2,3-dihydro-1,4-benzodioxin-5-yl)piperazine as 5-HT1A receptor ligands: synthesis and structure-affinity relationships” (J Med Chem, 1995)

Key:
[1] = target: T1, 5-hydroxytryptamine receptor 1A (Rattus norvegicus, UniProt P19327); assay: Inhibition of [3H]2-(di-N-propylamino)-8-hydroxytetralin binding to 5-HT1A receptor of rat frontal cortex homogenates; format: tissue-based
T1 sequence (P19327 whole entry): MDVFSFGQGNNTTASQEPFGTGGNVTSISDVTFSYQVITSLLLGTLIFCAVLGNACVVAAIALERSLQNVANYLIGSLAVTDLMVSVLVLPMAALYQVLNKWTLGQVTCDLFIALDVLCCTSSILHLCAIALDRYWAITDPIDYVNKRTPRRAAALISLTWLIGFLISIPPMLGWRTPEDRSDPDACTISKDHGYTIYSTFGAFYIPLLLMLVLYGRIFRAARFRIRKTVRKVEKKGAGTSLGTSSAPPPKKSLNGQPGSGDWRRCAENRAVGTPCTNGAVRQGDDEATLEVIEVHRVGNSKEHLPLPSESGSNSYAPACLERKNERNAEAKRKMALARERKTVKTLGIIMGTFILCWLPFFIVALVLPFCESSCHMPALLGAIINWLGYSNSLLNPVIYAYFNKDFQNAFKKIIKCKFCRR
In short: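 Rat frontal cortex homogenates incubated with [3H]-8-OH-DPAT at 37 °C, pH 7.7. Four to six drug concentrations, each in triplicate; three to six assays per value. IC50 for displacement of specific binding converted to Ki by Cheng–Prusoff using radioligand concentration and Kd. Reported as pKi.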

[2] = Ionisation constant of the compound; format: ADME
In short: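 Potentiometric titration at 37 °C (±1 °C) under nitrogen, using a glass pH electrode calibrated at pH 4, 7 and 9. 30 mg substance in 40 mL 0.1 M KCl in carbonate-free water, 0.002-0.005 M. Titrant 0.05 M NaOH added in 0.05 mL steps. pKa calculated from 5-15 curve points (pre-precipitation only) and averaged.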

| SMILES | Ki [1] [nM] | pKa [2] |
| --- | --- | --- |
| Cc1ccc2c(c1)C(=O)N(CCN1CCN(c3cccc4c3OCCO4)CC1)C2=O | 4.79 | 6.1 |
| O=C1C2=C(CCCC2)C(=O)N1CCN1CCN(c2cccc3c2OCCO3)CC1 | 6.46 | 6.3 |
| O=C1C2CCCCC2C(=O)N1CCN1CCN(c2cccc3c2OCCO3)CC1 (configuration not stated) |  | 6.07 |
| O=C1c2ccccc2C(=O)N1CCN1CCN(c2cccc3c2OCCO3)CC1 | 32.4 |  |
| O=C1CC2(CCCC2)CC(=O)N1CCN1CCN(c2cccc3c2OCCO3)CC1 | 0.708 | 6.51 |

More lines, now with the values ahead:

| Ki [1] [nM] | pKa [2] | SMILES |
| --- | --- | --- |
| 977 | 5.9 | O=C1C=CC(=O)N1CCN1CCN(c2cccc3c2OCCO3)CC1 |
| 63.1 | 6.3 | CC1=CC(=O)N(CCN2CCN(c3cccc4c3OCCO4)CC2)C1=O |
| 151 | 6.16 | CC1CC(=O)N(CCN2CCN(c3cccc4c3OCCO4)CC2)C1=O (configuration not stated) |
| 110 | 6.16 | O=C1CCC(=O)N1CCN1CCN(c2cccc3c2OCCO3)CC1 |
| 347 | 6.4 | O=C1CCCC(=O)N1CCN1CCN(c2cccc3c2OCCO3)CC1 |
| 10 | 6.05 | O=C1C2CC=CCC2C(=O)N1CCN1CCN(c2cccc3c2OCCO3)CC1 (configuration not stated) |
| 4.68 | 6.42 | CC1(C)CC(=O)N(CCN2CCN(c3cccc4c3OCCO4)CC2)C(=O)C1 |
